Data taken from ChEMBL document CHEMBL4689842, “EUbOPEN Chemogenomics Library wave 1” (2021).
Several values for one entry are separate records, joined by “and”; a condition that tells them apart may be missing. Equal values may be shown once.

System: U2OS
Assay: Multiplex assay against U2OS
Format: toxicity, cell-based
Conditions: human, 1 µM, compound concentration 1 uM
Summary of the method: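 Tubulin, mitochondrial-mass and membrane-permeability phenotypes are per cents of healthy-nucleus cells. Cells were gated by CellPathfinder machine learning into Hoechst high-intensity objects or normal cells, normal cells into healthy, pyknosed or fragmented nuclei, and pyknosed cells into mitotic or apoptotic. Before that, live cells stained at seeding with Hoechst33342, BioTracker Green Microtubule Cytoskeleton Dye, MitoTracker Red and Annexin V Alexa Fluor 680 were imaged on a CQ1 microscope at 37°C and 5% CO2 after compound addition.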

SMILES: CC(C)C(=O)Nc1n[nH]c2cc(-c3cccc(NS(=O)(=O)C4CC4)c3)ccc12
- Population Apoptotic (%) (12 h, replicate 1): 33% and 20%
- Population Fragmented Nuclei (%) (12 h, replicate 1): 8% and 3%
- Population Healthy Nuclei (%) (12 h, replicate 1): 88% and 86%
- Population Membrane Permeable-Phenotype (%) (12 h, replicate 1): 18% and 12%
- Population Mitochondria Different-Phenotype (%) (12 h, replicate 1): 22% and 20%
- Population Mitotic Cells (%) (12 h, replicate 1): 66% and 80%
- Population Normal (%) (12 h, replicate 1): 98% and 95%
- Population Pyknosed Nuclei (%) (12 h, replicate 1): 3% and 9%
- Population Tubulin-Different-Phenotype (%) (12 h, replicate 1): 21% and 32%
- Total Cell Count (12 h, replicate 1): 108 and 215
- Population Apoptotic (%) (12 h, replicate 2): 25% and 16%
- Population Fragmented Nuclei (%) (12 h, replicate 2): 11%
- Population Healthy Nuclei (%) (12 h, replicate 2): 82% and 92%
- Population Hoechst High Intensity Objects (%) (12 h, replicate 2): 12% and 6%
- Population Membrane Permeable-Phenotype (%) (12 h, replicate 2): 21% and 10%
- Population Mitochondria Different-Phenotype (%) (12 h, replicate 2): 42% and 28%
- Population Mitotic Cells (%) (12 h, replicate 2): 75% and 83%
- Population Normal (%) (12 h, replicate 2): 87% and 94%
- Population Pyknosed Nuclei (%) (12 h, replicate 2): 5% and 4%
- Population Tubulin-Different-Phenotype (%) (12 h, replicate 2): 26% and 18%
- Total Cell Count (12 h, replicate 2): 122 and 78
- Population Apoptotic (%) (24 h, replicate 1): 27% and 25%
- Population Fragmented Nuclei (%) (24 h, replicate 1): 5% and 2%
- Population Healthy Nuclei (%) (24 h, replicate 1): 90% and 89%
- Population Hoechst High Intensity Objects (%) (24 h, replicate 1): 2% and 3%
- Population Membrane Permeable-Phenotype (%) (24 h, replicate 1): 12% and 10%
- Population Mitochondria Different-Phenotype (%) (24 h, replicate 1): 17% and 24%
- Population Mitotic Cells (%) (24 h, replicate 1): 72% and 75%
- Population Normal (%) (24 h, replicate 1): 97% and 96%
- Population Pyknosed Nuclei (%) (24 h, replicate 1): 4% and 8%
- Population Tubulin-Different-Phenotype (%) (24 h, replicate 1): 23% and 38%
- Total Cell Count (24 h, replicate 1): 152 and 246
- Population Apoptotic (%) (24 h, replicate 2): 18% and 21%
- Population Fragmented Nuclei (%) (24 h, replicate 2): 4% and 3%
- Population Healthy Nuclei (%) (24 h, replicate 2): 82% and 88%
- Population Hoechst High Intensity Objects (%) (24 h, replicate 2): 8% and 4%
- Population Mitochondria Different-Phenotype (%) (24 h, replicate 2): 41% and 31%
- Population Mitotic Cells (%) (24 h, replicate 2): 81% and 78%
- Population Normal (%) (24 h, replicate 2): 91% and 95%
- Population Pyknosed Nuclei (%) (24 h, replicate 2): 12% and 7%
- Population Tubulin-Different-Phenotype (%) (24 h, replicate 2): 35%
- Total Cell Count (24 h, replicate 2): 144 and 96
